# From ChEMBL document CHEMBL4396890, “Synthesis, Biological Evaluation, Structure-Activity Relationship, and Mechanism of Action Studies of Quinoline-Metronidazole Derivatives Against Experimental Visceral Leishmaniasis” (J Med Chem, 2019)
# The source made the active and inactive calls. The calls are words filed in the database; no cut-off is given here.
# Experiments:
# [1] = AUC (0 to infinity) in BALB/c mouse at 50 mg/kg, po administered via gavage by LC-MS/MS analysis; format: ADME, organism-based; parameters: dose 50 mg/kg, time infinity, route oral; settings: in vivo
# Leishmania donovani [2] = assay: Induction of reactive oxygen species generation in Leishmania donovani MHOM/IN/80/Dd8 promastigotes at 50 uM measured after 48 hrs by H2DCFDA probe-based flow cytometry (reference value: 7%); format: functional
# [3] = Cmax in BALB/c mouse at 50 mg/kg, po administered via gavage by LC-MS/MS analysis; format: ADME, organism-based; parameters: dose 50 mg/kg, route oral; settings: in vivo
# Leishmania donovani [4] = assay: Induction of apoptosis in Leishmania donovani MHOM/IN/80/Dd8 promastigotes assessed as late apoptotic cells at 50 uM measured after 48 hrs by Annexin V-FITC/propidium iodide staining based assay (reference value: 0.46%); format: functional
# [5] = Tmax in BALB/c mouse at 50 mg/kg, po administered via gavage by LC-MS/MS analysis; format: ADME, organism-based; settings: in vivo
# Leishmania donovani [6] = assay: Antileishmanial activity against Leishmania donovani MHOM/IN/80/Dd8 amastigotes harboring luciferase reporter gene infected in mouse J774 cells assessed as stimulation of host immunity by measuring change in IL12 level at 50 uM after 48 hrs by ELISA; format: functional, organism-based
# Summary of the method: (§1)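 Infected J774 macrophages (24 h infection) were treated with 50 μM compound for 48 h. Culture supernatants were assayed by ELISA for TNF-α and IL-12 (Th1) and for TGF-β and IL-10 (Th2), compared with infected untreated cells.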
# Leishmania donovani [7] = assay: Induction of apoptosis in Leishmania donovani MHOM/IN/80/Dd8 promastigotes assessed as late apoptotic cells at 50 uM measured after 12 hrs by Annexin V-FITC/propidium iodide staining based assay (reference value: 0.02%); format: functional
# Leishmania donovani [8] = assay: Induction of nitric oxide generation in Leishmania donovani MHOM/IN/80/Dd8 promastigotes assessed as increase in fluorescence at 50 uM measured after 12 hrs by DAF-2DA dye-based flow cytometry relative to control; format: functional
# Summary of the method: (§2)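 Log-phase promastigotes exposed to 50 μM for 6–18 h, vehicle control 0.1% DMSO, then labelled with 40 μM DAF-2DA. Fluorescence (GMFC) read by flow cytometry and expressed as fold change over vehicle. At least 3 independent experiments in duplicate.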
# Leishmania donovani [9] = assay: Induction of nitric oxide generation in Leishmania donovani MHOM/IN/80/Dd8 promastigotes assessed as increase in fluorescence at 50 uM measured after 6 hrs by DAF-2DA dye-based flow cytometry relative to control; format: functional; summary of the method: as §2
# Leishmania donovani [10] = assay: Induction of plasma membrane permeabilization in Leishmania donovani MHOM/IN/80/Dd8 promastigotes assessed as non specific pore formation at MIC measured after 4 hrs by sytox green dye based flow cytometry; format: functional, organism-based
# Leishmania donovani [11] = assay: Antileishmanial activity against Leishmania donovani MHOM/IN/80/Dd8 amastigotes harboring luciferase reporter gene infected in mouse J774 cells assessed as stimulation of host immunity by measuring change in TNFalpha level at 50 uM after 48 hrs by ELISA; format: functional, organism-based; summary of the method: as §1
# Leishmania donovani [12] = assay: Induction of morphological changes in Leishmania donovani MHOM/IN/80/Dd8 promastigotes assessed as appearance of round shape parasite at 50 uM after 48 hrs by bright field microscopic analysis; format: functional, organism-based
# Leishmania donovani [13] = assay: Induction of apoptosis in Leishmania donovani MHOM/IN/80/Dd8 promastigotes assessed as late apoptotic cells at 50 uM measured after 12 hrs by Annexin V-FITC/propidium iodide staining based assay (reference value: 0.46%); format: functional
# Leishmania donovani [14] = assay: Antileishmanial activity against Leishmania donovani MHOM/IN/80/Dd8 amastigotes harboring luciferase reporter gene infected in mouse J774 cells assessed as stimulation of host immunity by measuring change in TGFbeta level at 50 uM after 48 hrs by ELISA; format: functional, organism-based; summary of the method: as §1
# Leishmania donovani [15] = assay: Induction of apoptosis in Leishmania donovani MHOM/IN/80/Dd8 promastigotes assessed as early apoptotic cells at 50 uM measured after 24 hrs by Annexin V-FITC/propidium iodide staining based assay (reference value: 6.91%); format: functional
# [16] = Clearance in BALB/c mouse at 50 mg/kg, po administered via gavage by LC-MS/MS analysis; format: ADME, organism-based; settings: in vivo
# Leishmania donovani [17] = assay: Induction of apoptosis in Leishmania donovani MHOM/IN/80/Dd8 promastigotes assessed as increase in meta-caspase activity at 50 uM using BOC-GRR-AMC as substrate preincubated for 1 hr followed by substrate addition and measured after 2 hrs by fluorometric assay relative to control; format: functional
# Summary of the method: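 Log-phase promastigotes treated with 50 μM for 24 and 48 h, with or without 1 h pretreatment with antipain (1 μM) or zVAD-fmk (100 μM). Vehicle control was 0.1% DMSO. Metacaspase activity in cell lysates measured with fluorogenic BOC-GRR-AMC, given as relative fluorescence units per mg protein.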
# Leishmania donovani [18] = assay: Induction of apoptosis in Leishmania donovani MHOM/IN/80/Dd8 promastigotes assessed as late apoptotic cells at 50 uM measured after 48 hrs by Annexin V-FITC/propidium iodide staining based assay (reference value: 0.02%); format: functional
# Leishmania donovani [19] = assay: Induction of reactive oxygen species generation in Leishmania donovani MHOM/IN/80/Dd8 promastigotes at 50 uM measured after 24 hrs by H2DCFDA probe-based flow cytometry (reference value: 7%); format: functional
# Leishmania donovani [20] = assay: Induction of mitochondrial potential loss in Leishmania donovani MHOM/IN/80/Dd8 promastigotes assessed as shift in red to green fluorescence at 50 uM after 12 hrs by JC1 dye-based flow cytometry (reference value: 7.37%); format: functional
# Summary of the method: (§3)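 Exponential-phase promastigotes were incubated with 50 μM compound for 6−48 h, or 0.1% DMSO vehicle. CCCP (50 μM) served as positive control. After JC-1 staining, the red-to-green fluorescence shift was measured by flow cytometry.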
# [21] = Elimination rate constant in BALB/c mouse at 50 mg/kg, po administered via gavage by LC-MS/MS analysis; format: ADME, organism-based; settings: in vivo
# Leishmania donovani [22] = assay: Antileishmanial activity against Leishmania donovani MHOM/IN/80/Dd8 promastigotes infected in BALB/c mouse assessed as reduction in parasite load in spleen at 100 mg/kg, ip administered once daily for 5 days measured 7 days post dose by giemsa staining-based assay relative to control; format: functional; parameters: scale not given: the % may be the effect or the level left
# Summary of the method: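 Hamster-passaged strain was transformed to promastigotes. Stationary-phase cells (2 × 10^7 in 0.2 mL PBS) were injected into the tail vein of BALB/c mice. From day 15 post-infection, mice received compound ip in 8% DMSO in PBS for 5 consecutive days, 5 mice per group. Mice were killed day 7 post-treatment. Liver and spleen burden was read from Giemsa-stained stamp smears as LDU.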
# Leishmania donovani [23] = assay: Induction of mitochondrial potential loss in Leishmania donovani MHOM/IN/80/Dd8 promastigotes assessed as shift in red to green fluorescence at 50 uM after 6 hrs by JC1 dye-based flow cytometry (reference value: 7.37%); format: functional; summary of the method: as §3
# Leishmania donovani [24] = assay: Induction of reactive oxygen species generation in Leishmania donovani MHOM/IN/80/Dd8 promastigotes at 50 uM measured after 12 hrs by H2DCFDA probe-based flow cytometry (reference value: 7%); format: functional
# [25] = Apparent volume of distribution in BALB/c mouse at 50 mg/kg, po administered via gavage by LC-MS/MS analysis; format: ADME, organism-based; settings: in vivo
# Leishmania donovani [26] = assay: Induction of mitochondrial potential loss in Leishmania donovani MHOM/IN/80/Dd8 promastigotes assessed as shift in red to green fluorescence at 50 uM after 48 hrs by JC1 dye-based flow cytometry (reference value: 7.37%); format: functional; summary of the method: as §3
smiles,measurement,setting,value
Cc1cc(-c2ccc(OCCn3c([N+](=O)[O-])cnc3C)cc2)nc2ccccc12,AUC(0-inf),[1],18200 ng·h/mL
same,Activity,Leishmania donovani [2],58.2%
same,Cmax,[3],6860 ng/mL
same,Activity,Leishmania donovani [4],44.11%
same,Tmax,[5],45 min
same,Activity,Leishmania donovani [6],inactive
same,Activity,Leishmania donovani [7],1.43%
same,fold change (FC),Leishmania donovani [8],3.6
same,fold change (FC),Leishmania donovani [9],1.75
same,Activity,Leishmania donovani [10],inactive
same,Activity,Leishmania donovani [11],inactive
same,Activity,Leishmania donovani [12],Active
same,Activity,Leishmania donovani [13],20.59%
same,Activity,Leishmania donovani [14],inactive
same,Activity,Leishmania donovani [15],4.04%
same,CL/F,[16],45.8 mL/min/kg
same,fold change (FC),Leishmania donovani [17],3.8
same,Activity,Leishmania donovani [18],0.41%
same,Activity,Leishmania donovani [19],41.41%
same,Activity,Leishmania donovani [20],33.15%
same,k el,[21],4.72e-05 s⁻¹
same,Activity,Leishmania donovani [22],81.7%
same,Activity,Leishmania donovani [23],23.15%
same,Activity,Leishmania donovani [24],31.61%
same,Vd(app),[25],15.98 L/kg
same,Activity,Leishmania donovani [26],68.76%
